The source of these data is ChEMBL document CHEMBL4138133, “2,3-Dihydro-3β-methoxy Withaferin-A Protects Normal Cells against Stress: Molecular Evidence of Its Potent Cytoprotective Activity” (J Nat Prod, 2017).

SMILES strings stand for the structures. Activity calls are given as the source filed them. No cut-off for these calls is given here.

One data set has as its system WI-38. Put plainly: Cytotoxicity against human WI38 cells assessed as inhibition of colony formation by crystal violet staining based assay. The class given is cell-based. In short, it runs like this:
(§1)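 500 cells/well seeded, cultured about 2 weeks with medium (control or compound-supplemented) renewed every fourth day; colonies fixed, stained, counted; triplicates, Student's t test.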

For data set [1], the target named is Kelch-like ECH-associated protein 1 (Homo sapiens, UniProt Q14145). Description: Activation of keap1 in human TIG3 cells assessed as Nrf2 nuclear accumulation at 0.6 uM by immuno staining analysis. The class given is cell-based. In short, it runs like this: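 Methanol-fixed (chilled absolute methanol) TIG-3 fibroblasts treated with Wi-A or 3βmWi-A; immunofluorescence staining with antibodies, imaged by epifluorescence microscopy; signal quantitated from three independent experiments.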
Sequence of Kelch-like ECH-associated protein 1 (Q14145 whole entry): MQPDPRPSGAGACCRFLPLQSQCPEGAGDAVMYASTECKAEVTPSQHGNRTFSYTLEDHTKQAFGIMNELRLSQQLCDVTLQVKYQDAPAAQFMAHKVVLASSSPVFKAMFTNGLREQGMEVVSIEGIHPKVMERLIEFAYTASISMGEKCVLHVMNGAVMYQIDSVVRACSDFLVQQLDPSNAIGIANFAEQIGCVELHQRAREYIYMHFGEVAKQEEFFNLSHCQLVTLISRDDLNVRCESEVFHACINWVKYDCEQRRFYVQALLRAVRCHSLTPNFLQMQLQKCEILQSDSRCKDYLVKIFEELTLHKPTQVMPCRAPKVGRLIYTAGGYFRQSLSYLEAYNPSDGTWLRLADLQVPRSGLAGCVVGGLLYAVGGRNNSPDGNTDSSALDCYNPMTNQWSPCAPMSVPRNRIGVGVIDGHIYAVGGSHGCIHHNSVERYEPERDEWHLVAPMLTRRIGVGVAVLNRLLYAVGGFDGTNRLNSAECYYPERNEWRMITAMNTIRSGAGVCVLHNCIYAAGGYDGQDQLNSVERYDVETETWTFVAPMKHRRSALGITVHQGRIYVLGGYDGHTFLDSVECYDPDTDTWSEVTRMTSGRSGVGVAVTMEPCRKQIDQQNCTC

In data set [2] the test system is TIG-3. Description: Cytoprotective activity against H2O2-induced oxidative stress in human TIG3 cells assessed as decrease in CARF level pretreated with H2O2 for 2 hrs followed by compound addition by immuno fluorescence staining based assay. The class given is functional, cell-based.
In data set [3] the test system is TIG-3. Description: Cytotoxicity against human TIG3 cells assessed as inhibition of colony formation by crystal violet staining based assay. The class given is cell-based. In short, it runs like this:
as §1

Data set [4] relates to TIG-3. Put plainly: Cytoprotective activity against H2O2-induced oxidative stress in human TIG3 cells assessed as decrease in gammaH2AX level at 0.6 uM pretreated with H2O2 for 2 hrs followed by compound addition by immuno fluorescence staining based analysis. The data set is classed as functional, cell-based. In short, it runs like this: (§2)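 TIG-3 fibroblasts (DMEM, 10% FBS, 37 °C) stressed with H2O2 (500 μM, 2 h) or UV (50 mJ/cm2), then recovered in compound-supplemented medium. Cells fixed in chilled absolute methanol and immunostained for the marker. Images taken by fluorescence microscopy and staining intensity quantified. Triplicate experiments.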

The test system of data set [5] is TIG-3. Put plainly: Cytoprotective activity against doxorubicin-induced stress in human TIG3 cells assessed as increase in cell survival pretreated with doxorubicin for 24 hrs followed by compound addition measured after 2 days by crystal violet staining based assay. The data set is classed as functional.
For data set [6], the target named is Mitogen-activated protein kinase 1 (Homo sapiens) (UniProt P28482). Put plainly: Induction of ERK2 phosphorylation at Tyr204 residues in UV-irradiated human TIG3 cells using 50 mJ/cm2 of UV radiations followed by compound addition by immuno fluorescence staining based analysis. In short, it runs like this:
as §2

The subject of data set [7] is TIG-3. Put plainly: Cytoprotective activity against H2O2-induced oxidative stress in human TIG3 cells assessed as increase in Bcl2 level at 0.6 uM pretreated with H2O2 for 2 hrs followed by compound addition by immunoblot analysis. The class given is functional, cell-based. In short, it runs like this: (§3)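 TIG-3 cells stressed with H2O2 (500 μM, 2 h), then recovered in medium containing 0.3 or 0.6 μM compound. Lysed in NP40 buffer; 10−20 μg protein immunoblotted for pAkt Ser473, p-p38 Thr180/Tyr182, p-p44/42 Thr202/Tyr204, β-catenin, survivin, Bcl-2 or full-length PARP-1. Triplicate experiments.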
Background: Immunoblotting shows a protein as a band on a membrane.

The subject of data set [8] is TIG-3. Put plainly: Cytoprotective activity against UV irradiation-induced stress in human TIG3 cells assessed as increase in cell survival at 3 uM irradiated with 50 mJ/cm2 of UV radiations followed by compound addition measured after 72 hrs by crystal violet staining based assay. The data set is classed as functional.
Data set [9] concerns the target Mitogen-activated protein kinase 3 (Homo sapiens) (UniProt P27361). Put plainly: Induction of ERK1 phosphorylation at Thr202 residues in H2O2 treated human TIG3 cells pretreated with H2O2 for 2 hrs followed by compound addition by immuno fluorescence staining based analysis. In short, it runs like this:
as §2

Data set [10] has as its system TIG-3. Put plainly: Decrease in keap1 expression level in human TIG3 cells at 0.3 to 3 uM by immunoblot analysis. The data set is classed as ADME, cell-based. The following applies: tig-3, 3 µM. In short, it runs like this: (§4)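 TIG-3 cells treated with compound, lysed in NP40 buffer (centrifuged 20 min, 4 °C); 10−20 μg protein immunoblotted for indicated proteins; band quantitation from three independent experiments, Student's t or Mann−Whitney test.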

The subject of data set [11] is TIG-3. Description: Cytotoxicity against human TIG3 cells assessed as induction of senescence at 70 to 72 population doubling at 0.5 uM. The data set is classed as cell-based. The conditions noted are these: tig-3, 0.5 µM.
The target of data set [12] is Mitogen-activated protein kinase 3 (Homo sapiens) (UniProt P27361). Put plainly: Induction of ERK1 phosphorylation at Thr202 residues in H2O2 treated human TIG3 cells at 0.6 uM pretreated with H2O2 for 2 hrs followed by compound addition by immunoblot analysis. In short, it runs like this:
as §3

In data set [13] the test system is TIG-3. Description: Cytoprotective activity against etoposide-induced stress in human TIG3 cells assessed as increase in cell survival pretreated with etoposide for 24 hrs followed by compound addition measured after 2 days by crystal violet staining based assay. The data set is classed as functional.
Data set [14] relates to TIG-3. Description: Effect on p21 WAF1 expression level in human TIG3 cells at 0.3 to 3 uM by immunoblot analysis. The following applies: tig-3, 3 µM. The class given is ADME, cell-based. In short, it runs like this:
as §4

For data set [15], the system named is TIG-3. Put plainly: Cytoprotective activity against H2O2-induced oxidative stress in human TIG3 cells assessed as decrease in 53BP1 level at 0.6 uM pretreated with H2O2 for 2 hrs followed by compound addition by immuno fluorescence staining based analysis. The data set is classed as functional, cell-based. In short, it runs like this: as §2
Data set [16] concerns TIG-3. Description: Induction of oxidative stress in human TIG3 cells assessed as increase in p53 expression level at 0.6 uM by immunoblot analysis. The class given is cell-based. The following applies: tig-3, 0.6 µM. In short, it runs like this: as §4
Data set [17] relates to TIG-3. Description: Cytoprotective activity against H2O2-induced oxidative stress in human TIG3 cells assessed as decrease in protein disulfide isomerase expression level at 0.6 uM pretreated with H2O2 for 2 hrs followed by compound addition by immuno fluorescence staining based analysis. The class given is functional, cell-based. In short, it runs like this: as §2
Data set [18] has as its target MAP kinase p38 (Homo sapiens) (UniProt O15264+Q15759+Q16539+P53778). Put plainly: Induction of p38 MAPK phosphorylation at Thr180/Tyr182 residues in H2O2 treated human TIG3 cells at 0.6 uM pretreated with H2O2 for 2 hrs followed by compound addition by immunoblot analysis. In short, it runs like this: as §3
Data set [19] concerns TIG-3. Put plainly: Induction of oxidative stress in human TIG3 cells assessed as increase in CARF expression level at 0.6 uM by immunoblot analysis. The following applies: tig-3, 0.6 µM. The class given is cell-based. In short, it runs like this: as §4

Sequence of Mitogen-activated protein kinase 3 (Homo sapiens) (P27361 whole entry): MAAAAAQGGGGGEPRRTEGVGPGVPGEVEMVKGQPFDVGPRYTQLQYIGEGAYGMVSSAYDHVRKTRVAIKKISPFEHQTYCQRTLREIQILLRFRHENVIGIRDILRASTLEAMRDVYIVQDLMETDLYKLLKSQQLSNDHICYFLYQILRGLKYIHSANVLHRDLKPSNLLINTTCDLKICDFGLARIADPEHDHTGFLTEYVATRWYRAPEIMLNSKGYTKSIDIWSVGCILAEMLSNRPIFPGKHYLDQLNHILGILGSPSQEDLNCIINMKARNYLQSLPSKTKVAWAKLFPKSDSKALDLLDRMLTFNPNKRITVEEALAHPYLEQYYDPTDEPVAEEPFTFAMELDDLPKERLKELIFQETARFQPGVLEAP
Sequence of Mitogen-activated protein kinase 1 (Homo sapiens) (P28482 whole entry): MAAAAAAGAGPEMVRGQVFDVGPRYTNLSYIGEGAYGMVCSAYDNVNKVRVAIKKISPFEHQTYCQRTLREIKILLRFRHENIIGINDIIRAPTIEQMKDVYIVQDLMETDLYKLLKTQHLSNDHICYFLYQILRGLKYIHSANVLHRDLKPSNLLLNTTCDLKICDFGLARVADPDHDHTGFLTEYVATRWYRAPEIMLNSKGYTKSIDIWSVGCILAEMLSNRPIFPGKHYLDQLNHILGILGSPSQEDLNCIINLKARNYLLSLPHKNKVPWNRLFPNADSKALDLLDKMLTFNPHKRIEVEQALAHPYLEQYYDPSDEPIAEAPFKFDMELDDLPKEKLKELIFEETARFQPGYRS

On to `CO[C@H]1CC(=O)[C@]2(C)[C@H]3CC[C@]4(C)[C@@H]([C@H](C)[C@H]5CC(C)=C(CO)C(=O)O5)CC[C@H]4[C@@H]3C[C@H]3O[C@]32[C@H]1O`, for which the Activity entry is “Non-Toxic” in the data set on WI-38; “Not Active” in [1]; “Non-Toxic” in the data set with TIG-3 [3]; “Dose-dependent effect” in the data set with TIG-3 [5]; “Non-Toxic” with TIG-3 [10]; “Non-Toxic” in the data set on TIG-3 [11]. Also, the Activity result in the data set with TIG-3 [13] was “Dose-dependent effect”; in the data set with TIG-3 [14], “Non-Toxic”; in the data set with TIG-3 [16] it was “Non-Toxic”; with TIG-3 [19], “Non-Toxic”. In addition, the result (with TIG-3 [2]; in the data set on TIG-3 [4]; in data set [6]; with TIG-3 [7]; with TIG-3 [8]; in data set [9]) was Active. Also, the result (in data set [12]; in the data set on TIG-3 [15]; in the data set on TIG-3 [17]; in [18]) was Active.
